Assay results from ChEMBL document CHEMBL4480366, “Rationally synthesized coumarin based pyrazolines ameliorate carrageenan induced inflammation through COX-2/pro-inflammatory cytokine inhibition” (Medchemcomm, 2019).
Activity calls are given as the source filed them. The rule behind the calls is not given here.

Key:
[1] = tested on: Erythrocyte; assay: Anti-inflammatory activity in human erythrocytes assessed as inhibition of hypotonicity-induced hemolysis at 10 to 100 ug/ml relative to control; assay type: functional, cell-based
[2] = tested on: Rattus norvegicus; assay: Anti-inflammatory activity Wistar rat assessed as inhibition of carrageenan-induced paw edema at 25 to 50 mg/kg pretreated 30 mins prior to carrageenan-induction and measured after 24 hrs by plethysmography; assay type: functional
How it was run: (§1)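 Male Wistar rats, 4–6 weeks old and weighing 150–200 g, were housed four per cage at 22–24 °C with standard food and water.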

[3] = target: T1, Prostaglandin G/H synthase 1 (Ovis aries, UniProt P05979); assay: Inhibition of ovine COX1 using arachidonic acid as substrate preincubated for 10 mins followed by substrate addition and measured after 2 mins by ELISA
T1 sequence (P05979 whole entry): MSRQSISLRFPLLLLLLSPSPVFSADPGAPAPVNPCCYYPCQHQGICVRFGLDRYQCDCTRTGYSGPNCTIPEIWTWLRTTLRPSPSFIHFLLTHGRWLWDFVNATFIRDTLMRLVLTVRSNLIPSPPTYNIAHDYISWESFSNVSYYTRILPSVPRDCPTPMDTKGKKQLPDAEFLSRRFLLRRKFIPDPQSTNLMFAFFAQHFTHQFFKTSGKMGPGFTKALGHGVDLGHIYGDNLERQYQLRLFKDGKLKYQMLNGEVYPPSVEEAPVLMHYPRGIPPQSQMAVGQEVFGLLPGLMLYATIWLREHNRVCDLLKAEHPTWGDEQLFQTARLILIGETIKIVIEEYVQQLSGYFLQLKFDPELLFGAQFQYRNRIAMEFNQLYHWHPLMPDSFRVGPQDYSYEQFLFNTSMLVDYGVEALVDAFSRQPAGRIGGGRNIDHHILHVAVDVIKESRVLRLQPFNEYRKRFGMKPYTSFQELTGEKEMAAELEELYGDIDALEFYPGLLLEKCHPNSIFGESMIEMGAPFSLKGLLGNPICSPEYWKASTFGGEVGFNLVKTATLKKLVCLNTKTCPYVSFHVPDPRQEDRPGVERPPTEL
How it was run: (§2)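 The enzyme, heme and test compound (dissolved in DMSO) were preincubated for 10 min at 37 °C in 0.1 M Tris-HCl, pH 8, with 5 mM EDTA and 2 mM phenol. Arachidonic acid was added to 100 µM final. The reaction was stopped after 2 min with 1 M HCl, then reduced with saturated SnCl2 for 5 min at RT. PGF2α was quantified by EIA (18 h RT, Ellman's reagent 60 min, 410 nm).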

[4] = target: T2, Prostaglandin G/H synthase 2 (Ovis aries, UniProt P79208); assay: Inhibition of ovine COX2 using arachidonic acid as substrate preincubated for 10 mins followed by substrate addition and measured after 2 mins by ELISA; how it was run: as §2
T2 sequence (P79208 whole entry): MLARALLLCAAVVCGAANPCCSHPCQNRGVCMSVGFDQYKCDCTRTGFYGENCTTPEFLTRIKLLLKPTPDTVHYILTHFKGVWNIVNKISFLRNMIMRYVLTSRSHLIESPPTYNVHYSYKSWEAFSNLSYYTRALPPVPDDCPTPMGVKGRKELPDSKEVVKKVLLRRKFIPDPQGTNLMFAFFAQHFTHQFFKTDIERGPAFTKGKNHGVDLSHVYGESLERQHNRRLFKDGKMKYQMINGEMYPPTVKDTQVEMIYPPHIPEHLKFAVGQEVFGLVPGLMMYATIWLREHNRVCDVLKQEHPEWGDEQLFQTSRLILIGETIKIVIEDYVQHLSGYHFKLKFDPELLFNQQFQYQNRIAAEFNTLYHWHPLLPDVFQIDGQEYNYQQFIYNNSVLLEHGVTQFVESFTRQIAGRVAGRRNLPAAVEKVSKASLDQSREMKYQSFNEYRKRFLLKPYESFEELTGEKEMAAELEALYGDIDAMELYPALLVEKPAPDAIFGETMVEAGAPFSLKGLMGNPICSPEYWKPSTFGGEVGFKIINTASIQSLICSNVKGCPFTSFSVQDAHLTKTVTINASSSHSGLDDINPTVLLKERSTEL

[5] = tested on: Rattus norvegicus; assay: Anti-inflammatory activity Wistar rat assessed as reduction in TNF-alpha production at 25 mg/kg, ip pretreated 30 mins prior to carrageenan-induction and measured after 24 hrs post induction by immunoassay; assay type: functional, organism-based; how it was run: as §1
[6] = tested on: Erythrocyte; assay: Anti-inflammatory activity in human erythrocytes assessed as inhibition of heat-induced hemolysis; assay type: functional, cell-based
[7] = tested on: Rattus norvegicus; assay: Anti-inflammatory activity Wistar rat assessed as reduction in IL-6 production at 25 mg/kg, ip pretreated 30 mins prior to carrageenan-induction and measured after 24 hrs post induction by immunoassay; assay type: functional, organism-based; how it was run: as §1
[8] = In-vitro anti-inflammatory activity assessed as inhibition of heat-induced albumin (unknown origin) denaturation
[9] = tested on: Rattus norvegicus; assay: Anti-inflammatory activity Wistar rat assessed as inhibition of carrageenan-induced paw edema at 25 to 50 mg/kg pretreated 30 mins prior to carrageenan-induction and measured after 0.5 to 24 hrs by plethysmography; assay type: functional, organism-based; details: TDE = time-dependent effect; how it was run: as §1
[10] = tested on: Rattus norvegicus; assay: Anti-inflammatory activity Wistar rat assessed as reduction in IL-1beta production at 25 mg/kg, ip pretreated 30 mins prior to carrageenan-induction and measured after 24 hrs post induction by immunoassay; assay type: functional, organism-based; how it was run: as §1

Row | SMILES | Activity [1] | inhibition (INH) [2] [%] | IC50 [3] [µM] | IC50 [4] [µM] | Activity [5] | Activity [6] | Activity [7] | inhibition [8] | inhibition [9] | Activity [10]
1 | CC(=O)N1N=C(c2cc3ccccc3oc2=O)CC1c1ccc([N+](=O)[O-])cc1 (stereo not drawn) | Active | 52.17 | 16.2 | 1.79 | Active | Dose-dependent effect | Active | Dose-dependent effect | Tde | Active
2 | COc1cc(C2CC(c3cc4ccccc4oc3=O)=NN2C(C)=O)cc(OC)c1OC (stereo not drawn) | Active | – | > 30 | 4.35 | – | Dose-dependent effect | – | Dose-dependent effect | – | –
3 | CC(=O)N1N=C(c2cc3ccccc3oc2=O)CC1c1ccc(O)cc1 (stereo not drawn) | Active | 55.43 | 20 | 2.39 | Active | Dose-dependent effect | Active | Dose-dependent effect | Tde | Active
4 | CC(=O)N1N=C(c2cc3ccccc3oc2=O)CC1c1ccccc1 (stereo not drawn) | Active | – | – | – | – | Dose-dependent effect | – | Dose-dependent effect | – | –
